According to ChEMBL document CHEMBL2390828, “Synthesis and biological characterization of spiro[2H-(1,3)-benzoxazine-2,4'-piperidine] based histone deacetylase inhibitors” (Eur J Med Chem, 2013):
Activity calls are given as the source filed them. No cut-off for these calls is given here.

What was measured:
A549 = test: Cytotoxicity against human A549 cells; type: functional, cell-based
Histone deacetylase = test: Inhibition of HDAC in human Hela cell nuclear extract after 15 mins; type: protein assay
HCT-116 [1] = test: Cytotoxicity against human HCT116 cells; type: functional, cell-based
K562 = test: Cytotoxicity against human K562 cells; type: functional, cell-based
[2] = Oral bioavailability in CD1 mouse at 15 mg/kg; conditions: in vivo
[3] = Metabolic stability in human liver microsomes after 30 mins by LC-MS/MS analysis; type: ADME, Microsome; conditions: read-out: Stability
In short: (§1)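 Compounds were incubated with mouse or human liver microsomal preparation for 30 min at 37 °C. The reaction was stopped with CH3CN. Unmetabolized compound was quantified by LC-MS/MS in MRM mode and reported as percent remaining. Replicates n ≥ 2, mean values given.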

[4] = Cmax in CD1 mouse at 5 mg/kg, iv; type: ADME, organism-based; design: dose 5 mg/kg, route intravenous; conditions: in vivo
In short: (§2)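 CD-1 mice got single doses of 5 mg/kg iv or 15 mg/kg orally. The iv vehicle was water with 3% DMSO and 9.7% encapsin. The oral vehicle was water with 5% DMSO and 9.5% encapsin. Plasma PK parameters were calculated, including AUC0–∞, clearance, half-life, Vss, cmax and oral bioavailability.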

[5] = Solubility of the compound at pH 7.4; type: physicochemical; conditions: buffer
[6] = biological target: Voltage-gated inwardly rectifying potassium channel KCNH2 (Homo sapiens, UniProt Q12809); test: Inhibition of human ERG channel
[7] = Metabolic stability in mouse liver microsomes after 30 mins by LC-MS/MS analysis; type: ADME, Microsome; conditions: read-out: Stability; in short: as §1
[8] = Cmax in CD1 mouse at 15 mg/kg, po; conditions: CD1, mouse, in vivo
[9] = Volume of distribution at steady state in CD1 mouse at 5 mg/kg, iv and 15 mg/kg, po; type: ADME, organism-based; conditions: in vivo, read-out: Vdss; in short: as §2
[10] = AUC (0 to infinity) in CD1 mouse at 5 mg/kg, iv; type: ADME, organism-based; design: time infinity, dose 5 mg/kg, route intravenous; conditions: plasma; in short: as §2
[11] = AUC (0 to infinity) in CD1 mouse at 15 mg/kg, po; type: ADME, organism-based; design: time infinity, dose 15 mg/kg, route oral; conditions: plasma; in short: as §2
[12] = Tmax in CD1 mouse at 5 mg/kg, iv and 15 mg/kg, po; type: ADME, organism-based; conditions: in vivo; in short: as §2
[13] = Clearance in CD1 mouse at 5 mg/kg, iv and 15 mg/kg, po; type: ADME, organism-based; conditions: in vivo; in short: as §2
[14] = Terminal half life in CD1 mouse at 5 mg/kg, iv and 15 mg/kg, po; type: ADME, organism-based; conditions: in vivo, read-out: beta t1/2 (converted); in short: as §2
Histone deacetylase 2 = Histone deacetylase 2 (Homo sapiens, UniProt Q92769); test: Inhibition of HDAC2 (unknown origin)
HCT-116 [15] = test: Induction of apoptosis in human HCT116 cells assessed as increase in sub-G1 population after 24 hrs by propidium iodide staining-based FACS analysis; type: functional, cell-based
In short: (§3)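 HCT116 colon carcinoma cells were exposed to several concentrations for 24 h. Cell-cycle profiles were read by flow cytometry, with G0/G1, G2/M and sub-G1 fractions scored.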

HCT-116 [16] = test: Antitumor activity against human HCT116 cells […] in CD1 mouse at 150 mg/kg, po administered 5 days a week for 2 weeks relative to control; type: functional
In short: (§4)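 Female CD-1 nude mice received 5 × 10⁶ HCT116 cells subcutaneously in the flank. Once tumours reached 100 mm³, dosing was 75 or 150 mg/kg orally, once daily, 5 days/week for 2 weeks. Tumour volume and body weight were followed. Tumour/control (T/C) ratio was calculated against vehicle controls.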

[17] = biological target: T1, Protein deacetylase HDAC6 (Homo sapiens, UniProt Q9UBN7); test: Inhibition of HDAC6 (unknown origin)
T1 sequence (Q9UBN7 whole entry): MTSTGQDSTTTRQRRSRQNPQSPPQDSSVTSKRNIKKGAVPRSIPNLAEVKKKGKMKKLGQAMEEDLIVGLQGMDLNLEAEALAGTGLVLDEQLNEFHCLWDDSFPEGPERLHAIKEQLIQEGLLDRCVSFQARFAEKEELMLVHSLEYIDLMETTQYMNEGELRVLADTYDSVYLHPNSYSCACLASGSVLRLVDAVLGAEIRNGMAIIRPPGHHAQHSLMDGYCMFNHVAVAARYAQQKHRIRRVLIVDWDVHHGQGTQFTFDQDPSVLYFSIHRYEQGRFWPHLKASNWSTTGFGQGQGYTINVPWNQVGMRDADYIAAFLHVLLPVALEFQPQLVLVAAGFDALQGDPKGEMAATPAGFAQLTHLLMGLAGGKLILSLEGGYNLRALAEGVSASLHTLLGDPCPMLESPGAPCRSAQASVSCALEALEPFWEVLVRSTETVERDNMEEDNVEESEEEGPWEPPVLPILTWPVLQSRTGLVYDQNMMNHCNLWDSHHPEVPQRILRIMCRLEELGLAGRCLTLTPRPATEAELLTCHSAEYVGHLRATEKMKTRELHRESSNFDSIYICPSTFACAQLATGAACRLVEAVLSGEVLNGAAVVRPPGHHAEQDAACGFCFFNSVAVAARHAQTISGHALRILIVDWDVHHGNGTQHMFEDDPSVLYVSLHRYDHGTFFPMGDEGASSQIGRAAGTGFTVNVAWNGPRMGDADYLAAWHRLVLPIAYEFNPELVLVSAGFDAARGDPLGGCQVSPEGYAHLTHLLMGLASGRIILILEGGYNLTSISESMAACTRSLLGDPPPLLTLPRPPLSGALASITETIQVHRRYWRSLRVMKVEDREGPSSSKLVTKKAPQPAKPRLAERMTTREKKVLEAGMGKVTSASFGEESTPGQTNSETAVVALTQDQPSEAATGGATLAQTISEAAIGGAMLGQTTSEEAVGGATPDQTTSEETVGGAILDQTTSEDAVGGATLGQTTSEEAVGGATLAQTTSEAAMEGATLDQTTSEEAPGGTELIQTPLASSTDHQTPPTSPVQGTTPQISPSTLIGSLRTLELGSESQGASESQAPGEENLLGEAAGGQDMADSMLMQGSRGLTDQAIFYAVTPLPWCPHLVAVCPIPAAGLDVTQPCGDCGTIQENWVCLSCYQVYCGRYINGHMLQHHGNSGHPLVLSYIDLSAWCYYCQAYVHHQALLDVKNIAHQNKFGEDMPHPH

HCT-116 [18] = test: Cell cycle arrest in human HCT116 cells assessed as accumulation at G2/M phase at higher dose after 24 hrs by propidium iodide staining-based FACS analysis; type: functional; in short: as §3
Mus musculus [19] = test: Inhibition of HDAC in human HCT116 cells […] in CD1 mouse at 75 to 150 mg/kg, po administered 5 days a week for 2 weeks by immunohistochemistry relative to control; type: functional, organism-based; conditions: HCT-116
In short: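 Tumours came from HCT116 xenograft-bearing CD-1 nude mice dosed orally at 75 or 150 mg/kg once daily, 5 days/week for 2 weeks. Sections were taken at the end of treatment from vehicle and treated mice. Histone acetylation was stained by immunohistochemistry (anti-acetyl H4 clone T25, 1:13,000) and scored by positive cells and signal intensity.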

HCT-116 [20] = test: Antitumor activity against human HCT116 cells […] in CD1 mouse at 75 mg/kg, po administered 5 days a week for 2 weeks relative to control; type: functional; in short: as §4
Histone deacetylase 3 = Histone deacetylase 3 (Homo sapiens, UniProt O15379); test: Inhibition of HDAC3 (unknown origin)
HCT-116 [21] = test: Cell cycle arrest in human HCT116 cells assessed as accumulation at G0/G1 phase at lower dose after 24 hrs by propidium iodide staining-based FACS analysis; type: functional; in short: as §3
HCT-116 [22] = test: Antitumor activity against human HCT116 cells […] in po dosed CD1 mouse administered 5 days a week for 2 weeks relative to control; type: functional, organism-based; in short: as §4
[23] = biological target: Histone deacetylase (Homo sapiens) (UniProt Q13547+O15379+Q9UBN7+Q92769+Q9UQL6+Q8WUI4+Q9BY41+Q96DB2+P56524+Q9UKV0+Q969S8); test: Inhibition of HDAC in human K562 cells assessed as increase in histone acetylation level after 2 to 8 hrs by flow cytometry; type: cell-based
In short: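 K562 cells were treated at 0.1, 0.5, 1 and 3 µM. Histone acetylation was measured by flow cytometry and reported as the ratio of acetylation level in treated over control cells.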

Mus musculus [24] = test: Toxicity in CD1 mouse xenografted with human HCT116 cells assessed as body weight change at 75 to 150 mg/kg, po qd administered 5 days a week for 2 weeks; type: organism-based, HCT-116; design: dose 75-150 mg/kg, route oral; conditions: in vivo; in short: as §4
[25] = Permeability from apical to basolateral side across human Caco2 cells after 2 hrs by LC-MS analysis; type: ADME, cell-based; conditions: Caco-2, read-out: permeability

Chain of Voltage-gated inwardly rectifying potassium channel KCNH2 (Q12809 whole entry): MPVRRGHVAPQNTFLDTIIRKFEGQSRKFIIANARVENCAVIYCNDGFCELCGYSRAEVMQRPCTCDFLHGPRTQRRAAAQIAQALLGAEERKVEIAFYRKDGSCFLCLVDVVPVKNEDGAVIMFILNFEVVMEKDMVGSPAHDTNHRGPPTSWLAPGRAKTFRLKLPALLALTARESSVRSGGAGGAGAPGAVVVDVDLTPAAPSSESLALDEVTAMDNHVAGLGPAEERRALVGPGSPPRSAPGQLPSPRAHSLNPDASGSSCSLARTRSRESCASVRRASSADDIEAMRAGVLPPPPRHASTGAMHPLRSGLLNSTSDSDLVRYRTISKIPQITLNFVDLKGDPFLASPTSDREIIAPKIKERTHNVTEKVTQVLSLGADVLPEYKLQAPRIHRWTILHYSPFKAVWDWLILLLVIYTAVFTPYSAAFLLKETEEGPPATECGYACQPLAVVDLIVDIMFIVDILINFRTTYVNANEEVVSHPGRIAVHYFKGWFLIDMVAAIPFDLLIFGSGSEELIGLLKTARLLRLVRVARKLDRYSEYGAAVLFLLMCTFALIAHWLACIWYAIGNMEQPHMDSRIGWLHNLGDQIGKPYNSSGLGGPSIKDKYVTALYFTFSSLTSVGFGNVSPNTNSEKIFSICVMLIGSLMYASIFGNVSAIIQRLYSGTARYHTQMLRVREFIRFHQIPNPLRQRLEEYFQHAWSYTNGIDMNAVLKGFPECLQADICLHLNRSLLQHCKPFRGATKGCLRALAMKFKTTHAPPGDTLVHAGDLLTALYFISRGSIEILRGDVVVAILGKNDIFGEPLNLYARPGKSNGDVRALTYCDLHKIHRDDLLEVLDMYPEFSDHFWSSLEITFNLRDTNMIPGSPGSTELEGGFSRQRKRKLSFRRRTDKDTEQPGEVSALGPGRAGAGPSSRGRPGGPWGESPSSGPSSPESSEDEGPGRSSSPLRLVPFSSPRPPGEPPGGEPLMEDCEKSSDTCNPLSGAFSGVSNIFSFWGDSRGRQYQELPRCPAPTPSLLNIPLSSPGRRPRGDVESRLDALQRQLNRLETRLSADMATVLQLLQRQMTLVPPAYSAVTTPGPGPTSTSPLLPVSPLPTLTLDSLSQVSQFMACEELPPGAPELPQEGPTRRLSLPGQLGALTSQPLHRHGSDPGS
Chain of Histone deacetylase 3 (O15379 whole entry): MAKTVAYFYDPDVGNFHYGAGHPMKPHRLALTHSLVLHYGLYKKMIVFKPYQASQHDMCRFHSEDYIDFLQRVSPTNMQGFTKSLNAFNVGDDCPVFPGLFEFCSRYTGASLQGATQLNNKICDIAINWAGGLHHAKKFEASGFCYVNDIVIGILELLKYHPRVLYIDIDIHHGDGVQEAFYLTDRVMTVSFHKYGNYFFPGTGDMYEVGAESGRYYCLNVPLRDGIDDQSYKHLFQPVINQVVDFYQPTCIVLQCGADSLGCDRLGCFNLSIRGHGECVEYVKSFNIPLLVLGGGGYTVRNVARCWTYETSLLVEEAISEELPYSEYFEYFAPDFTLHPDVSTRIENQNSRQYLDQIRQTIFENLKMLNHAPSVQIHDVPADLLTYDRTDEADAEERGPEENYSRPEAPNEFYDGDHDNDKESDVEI
Chain of Histone deacetylase 2 (Q92769 whole entry): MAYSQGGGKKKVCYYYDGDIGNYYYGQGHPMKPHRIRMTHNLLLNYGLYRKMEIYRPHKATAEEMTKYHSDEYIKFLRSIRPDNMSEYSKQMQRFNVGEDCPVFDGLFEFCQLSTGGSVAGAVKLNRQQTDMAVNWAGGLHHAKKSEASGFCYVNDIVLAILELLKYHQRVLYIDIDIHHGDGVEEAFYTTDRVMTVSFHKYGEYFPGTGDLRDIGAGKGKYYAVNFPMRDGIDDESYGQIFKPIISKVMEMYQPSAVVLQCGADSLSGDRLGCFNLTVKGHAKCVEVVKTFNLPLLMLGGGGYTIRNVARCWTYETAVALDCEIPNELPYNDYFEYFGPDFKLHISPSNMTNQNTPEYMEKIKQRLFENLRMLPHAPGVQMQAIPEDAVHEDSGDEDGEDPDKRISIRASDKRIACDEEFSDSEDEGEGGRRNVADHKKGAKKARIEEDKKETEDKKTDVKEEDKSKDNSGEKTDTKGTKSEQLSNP

## O=C(/C=C/c1ccc2c(c1)C(=O)N(Cc1ccccc1)C1(CCN(CCc3ccccc3)CC1)O2)NO
A549
  IC50: 1510 nM
Histone deacetylase
  IC50: 645 nM
HCT-116 [1]
  IC50: 1670 nM
K562
  IC50: 1250 nM

## O=C(/C=C/c1ccc2c(c1)C(=O)N(Cc1ccccc1)C1(CCN(Cc3ccccc3)CC1)O2)NO
A549
  IC50: 2620 nM
Histone deacetylase
  IC50: 540 nM
HCT-116 [1]
  IC50: 1870 nM
K562
  IC50: 1720 nM

## CN1C(=O)c2cc(/C=C/C(=O)NO)ccc2OC12CCN(CCc1ccccc1)CC2
A549
  IC50: 2550 nM
Histone deacetylase
  IC50: 258 nM
HCT-116 [1]
  IC50: 1060 nM
K562
  IC50: 795 nM

## O=C(/C=C/c1ccc2c(c1)C(=O)NC1(CCN(Cc3ccc(F)cc3)CC1)O2)NO
[2]
  bioavailability: 35%
[3]
  remaining at 0.5 h: 71%
[4]
  Cmax: 13 µM
A549
  IC50: 1670 nM
[5]
  solubility: > 200 µM
[6]
  inhibition (INH): 70%
Histone deacetylase
  IC50: 103 nM
[7]
  remaining at 0.5 h: 98%
HCT-116 [1]
  IC50: 498 nM
[8]
  Cmax: 5.05 µM
[9]
  Vd: 3.1 L/kg
[10]
  AUC(0-inf): 1880 ng·h/mL
[11]
  AUC(0-inf): 1980 ng·h/mL
[12]
  Tmax: 0.0833 h
[13]
  clearance: 44.3 mL/min/kg
K562
  IC50: 961 nM
[14]
  half-life: 6.9 h

## O=C(/C=C/c1ccc2c(c1)C(=O)NC1(CCN(Cc3ccccc3)CC1)O2)NO
[2]
  bioavailability: 42.8%
[3]
  remaining at 0.5 h: 77%
Histone deacetylase 2
  IC50: 192 nM
[4]
  Cmax: 13.5 µM
A549
  IC50: 1410 nM
HCT-116 [15]
  Activity: Dose-dependent effect
[5]
  solubility: > 200 µM
HCT-116 [16]
  T/C: 0.33
[17]
  IC50: 110 nM
[6]
  inhibition (INH): 54%
Histone deacetylase
  IC50: 83 nM
HCT-116 [18]
  Activity: Active
[7]
  remaining at 0.5 h: 75%
HCT-116 [1]
  IC50: 515 nM
Mus musculus [19]
  inhibition: Active
HCT-116 [20]
  T/C: 0.59
[8]
  Cmax: 2.71 µM
[9]
  Vd: 8.5 L/kg
Histone deacetylase 3
  IC50: 87 nM
HCT-116 [21]
  Activity: Active
[10]
  AUC(0-inf): 1530 ng·h/mL
HCT-116 [22]
  Activity: Dose-dependent effect
[23]
  inhibition: Dose-dependent effect
[11]
  AUC(0-inf): 1960 ng·h/mL
Mus musculus [24]
  Activity: Non-toxic
[12]
  Tmax: 0.25 h
[13]
  clearance: 54.5 mL/min/kg
[25]
  Papp A→B at 2 h: 0.4 ×10⁻⁶ cm/s
K562
  IC50: 582 nM
[14]
  half-life: 13.4 h

## CN1CCC2(CC1)Oc1ccc(/C=C/C(=O)NO)cc1C(=O)N2C
A549
  IC50: 3540 nM
Histone deacetylase
  IC50: 527 nM
HCT-116 [1]
  IC50: 1400 nM
K562
  IC50: 1700 nM

## CN1CCC2(CC1)NC(=O)c1cc(/C=C/C(=O)NO)ccc1O2
A549
  IC50: 2700 nM
Histone deacetylase
  IC50: 99 nM
HCT-116 [1]
  IC50: 886 nM
K562
  IC50: 1490 nM

## O=C(/C=C/c1ccc2c(c1)C(=O)N(Cc1ccccc1)C1(CCNCC1)O2)NO
A549
  IC50: 3190 nM
Histone deacetylase
  IC50: 59 nM
HCT-116 [1]
  IC50: 857 nM
K562
  IC50: 1520 nM

## CN1C(=O)c2cc(/C=C/C(=O)NO)ccc2OC12CCN(Cc1ccc(F)cc1)CC2
[3]
  remaining at 0.5 h: 60%
A549
  IC50: 2100 nM
Histone deacetylase
  IC50: 137 nM
[7]
  remaining at 0.5 h: 39%
HCT-116 [1]
  IC50: 848 nM
K562
  IC50: 734 nM
